This note sets out measurements from ChEMBL document CHEMBL1146523, “Antimalarial dihydroisocoumarins produced by Geotrichum sp., an endophytic fungus of Crassocephalum crepidioides” (J Nat Prod, 2003).

The subject of one experiment is Candida albicans. The experiment is described as follows: Antifungal activity against Candida albicans. The experiment is classed as functional, organism-based. In outline: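 Candida albicans growth inhibition measured by a colorimetric method. IC50 read-out, with amphotericin B as the standard drug.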
For a further experiment, the system named is Plasmodium falciparum. The experiment is described as follows: Antimalarial activity against multidrug-resistant Plasmodium falciparum K1. In kind it is functional, organism-based. In outline: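 Multidrug-resistant P. falciparum K1 kept in continuous culture (Trager–Jensen). In vitro activity measured by the microculture radioisotope technique (Desjardins). IC50 read-out, with chloroquine diphosphate as the standard.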

The subject of experiment [1] is Mycobacterium tuberculosis. The experiment can be described thus: Antimycobacterial activity against Mycobacterium tuberculosis H37Ra by microplate alamar blue assay. In kind it is functional. In outline: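 Growth inhibition of M. tuberculosis H37Ra in the Microplate Alamar Blue Assay. MIC read-out, with isoniazid and kanamycin sulfate as standard drugs.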

Each structure is given as a SMILES string. In brackets after ≈: the same amount, converted by molar mass. Activity calls are given as the source filed them. No cut-off for these calls is given here.

What is called IC50 is the concentration needed to halve the response being measured. High values mean weaker potency in that assay, low ones greater potency in that assay. With `CCCCC[C@@H]1Cc2cc(O)c(CCCC)c(O)c2C(=O)O1`, the values for the IC50 in the experiment with Candida albicans and with Plasmodium falciparum were 33 µg/mL (≈ 108 µM) and 2.6 µg/mL (≈ 8.49 µM), respectively. The outcome in experiment [1] was inactive.
Usually MIC stands for the lowest concentration found to suppress growth. `NNC(=O)c1ccncc1` [ISONIAZID]: the minimum inhibitory concentration (MIC) in experiment [1] was found to be 0.05 µg/mL (≈ 0.365 µM).
On the same count and under the same terms, the figure for `NC[C@H]1O[C@H](O[C@H]2[C@H](O)[C@@H](O[C@H]3O[C@H](CO)[C@@H](O)[C@H](N)[C@H]3O)[C@H](N)C[C@@H]2N)[C@H](O)[C@@H](O)[C@@H]1O.O=S(=O)(O)O` [KANAMYCIN SULFATE] is 2.5 µg/mL.
In the case of `C[C@@H]1[C@H](O)[C@@H](C)/C=C/C=C/C=C/C=C/C=C/C=C/C=C/[C@H](O[C@@H]2O[C@H](C)[C@@H](O)[C@H](N)[C@@H]2O)C[C@@H]2O[C@](O)(C[C@@H](O)C[C@@H](O)[C@H](O)CC[C@@H](O)C[C@@H](O)CC(=O)O[C@H]1C)C[C@H](O)[C@H]2C(=O)O` [AMPHOTERICIN B], the IC50 in the experiment on Candida albicans turned out to be 0.01 µg/mL (≈ 0.0108 µM).
In the case of `C/C=C/CC[C@@H]1Cc2cc(O)c(C/C=C/C)c(O)c2C(=O)O1`, the outcome in the experiment with Candida albicans and in the experiment on Plasmodium falciparum was inactive. Besides, in experiment [1], the MIC is 50 µg/mL (≈ 165 µM).
On to `C/C=C/CC[C@@H]1Cc2cc(O)c(CCCC)c(O)c2C(=O)O1`, for which the half-inhibitory concentration (IC50) in the experiment on Candida albicans is 19 µg/mL (≈ 62.4 µM); in the experiment on Plasmodium falciparum, 4.7 µg/mL (≈ 15.4 µM). In experiment [1], the MIC is 25 µg/mL (≈ 82.1 µM).
